In PMC7936662 (Thrombosis research, 2020):
Like-named read-outs stand apart in the source and are kept apart here.

What was measured:
[1] = test system: thrombin generation; assay: Thrombin generation assay; format: biochemical; conditions: 70% human platelet-poor plasma, mean ± SD; for Cmax: read-out: Tmax EC2x (concentration of inhibitor required to double the time at which Cmax occurs)
[2] = test system: male SD rats; assay: Arteriovenous shunt; format: in vivo; conditions: rat, 3 mg/kg infusion
[3] = test system: male SD rats; assay: Inferior vena cava; format: in vivo; conditions: rat
[4] = test system: male CD-1 mice; assay: Mouse iron-chloride-induced arterial thrombosis model; format: in vivo
[5] = test system: male SD rats; conditions: rat, cited from earlier work
[6] = test system: male SD rats; conditions: rat, cited from earlier work; remark: listed apart in the source
[7] = test system: thrombin-mediated platelet activation; assay: In vitro platelet activation in whole blood; format: cell-based; conditions: read-out: EC50 inhibition of platelet activation, Mouse blood—Thrombin; 20% whole blood; mean ± SD
[8] = test system: thrombin-mediated platelet activation; assay: In vitro platelet activation in whole blood; format: cell-based; conditions: read-out: EC50 inhibition of platelet activation, Rat blood—Thrombin; 20% whole blood; mean ± SD
[9] = test system: thrombin-mediated platelet activation; assay: In vitro platelet activation in whole blood; format: cell-based, human; conditions: mean ± SD
[10] = test system: TF-mediated platelet activation; assay: In vitro platelet activation in whole blood; format: cell-based, human; conditions: mean ± SD
[11] = test system: male SD rats; assay: Platelet status in AV shunt model; format: in vivo; conditions: rat, vehicle approximately 20%
[12] = test system: male CD-1 mice; assay: Thrombin-induced thromboembolism mouse model; format: in vivo; conditions: 4.5 mg/kg IV, 30 min observation, human α-thrombin 1.75 U/g
How it was run: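 Mice anaesthetised with 1:1 ketamine:xylazine. Test compound given by tail-vein injection; 30 s later human α-thrombin in PBS (1.75 U/g body weight) or PBS alone injected slowly. Mortality observed for 30 min; animals alive at 30 min scored as survivors and euthanised by cervical dislocation. Results expressed as percent survival; n = 12 per treatment group.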

COc1ccc(-n2nc(C(N)=O)c3c2C(=O)N(c2ccc(N4CCCCC4=O)cc2)CC3)cc1 [Apixaban, apixaban]
EC50 ([1]; read-out: Cmax EC50): 100 ± 100 nM
EC50 ([1]; read-out: ETP EC50): 470 ± 10 nM
Cmax [1]: 70 ± 40 nM
inhibition of thrombus formation [2]: about 90%
inhibition of thrombus formation ([3]; 3 mg/kg/infusion): 90%
occlusion time ([4]; 6 mg/kg infusion): > 30 min
inhibition of thrombus formation, literature value ([5]; 3 mg/kg/infusion): ~ 80%
inhibition of thrombus formation, literature ([6]; ref 47 (Shumacher et al. 2010)): about 60%

[H]/N=C(/N)c1ccc(NCc2nc3cc(C(=O)N(CCC(=O)O)c4ccccn4)ccc3n2C)cc1 [Dabigatran, dabigatran]
EC50 [7]: 21 ± 10 nM
EC50 [8]: 27 ± 10 nM
EC50 ([9]; read-out: EC50 inhibition of platelet activation, Human blood (76%)—Thrombin, 76% whole blood): 14 ± 1 nM
EC50 ([9]; read-out: EC50 inhibition of platelet activation, Human blood—Thrombin, 20% whole blood): 35 ± 10 nM
EC50 ([10]; read-out: EC50 inhibition of platelet activation, Human blood (76%)—TF, 76% whole blood): 29 ± 3 nM
EC50 ([10]; read-out: EC50 inhibition of platelet activation, Human blood—TF, 20% whole blood): 23 ± 6 nM
EC50 ([1]; read-out: Cmax EC50): 450 ± 450 nM
EC50 ([1]; read-out: ETP EC50): 310 ± 240 nM
Cmax [1]: 240 ± 240 nM
ED50 thrombus formation ([3]; IV administration): 0.01 mg/kg
occlusion time ([4]; 0.2 mg/kg): > 30 min
activated platelets (average over time points) ([11]; 0.1 mg/kg IV): < 10%
EC50 in AV shunt model, literature [5]: ~ 0.04 mg/kg
ED50, value published by the manufacturer ([6]; IV): 0.033 mg/kg

O=C(NC[C@H]1CN(c2ccc(N3CCOCC3=O)cc2)C(=O)O1)c1ccc(Cl)s1 [Rivaroxaban, rivaroxaban]
EC50 ([1]; read-out: Cmax EC50): 100 ± 100 nM
EC50 ([1]; read-out: ETP EC50): 310 ± 140 nM
Cmax [1]: 100 ± 30 nM
EC50 in AV shunt model, literature value [5]: 0.3 mg/kg

CC1CNc2c(cccc2S(=O)(=O)N[C@@H](CCCNC(=N)N)C(=O)N2CC[C@@H](C)C[C@@H]2C(=O)O)C1 (some centres unmarked) [Argatroban, argatroban]
EC50 ([1]; read-out: Cmax EC50): 350 ± 140 nM
EC50 ([1]; read-out: ETP EC50): 360 ± 162 nM
Cmax [1]: 454 ± 240 nM
treated mice in which mortality was prevented [12]: 91%
occlusion time ([4]; 4 mg/kg): > 30 min
activated platelets (average over time points) ([11]; 2 mg/kg IV): < 10%
